This is an account of results in ChEMBL document CHEMBL1124779, “Synthesis and antitumor activity of 1-[[(dialkylamino)alkyl]amino]-4-methyl-5H-pyrido[4,3-b]benzo[e]- and -benzo[g])indoles. A new class of antineoplastic agents” (1990).

Molecules are shown by their SMILES. Values after ≈ are worked out from the molar mass of the structure shown.

In experiment [1] the test system is L1210. The experiment in a line: Tested for cytotoxicity in the multiple tumor disk diffusion soft agar assay at the dose of 15 ug/disk against leukemia L1210; range is 450-600. The class given is functional, Mus musculus. In outline: (§1)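 Soft agar disk diffusion: bottom layer 0.8% noble agar, top layer 0.47% noble agar, both in 1:1 CMRL-Fischer medium with 11% horse serum. Top layer seeded with 5×10^3 L1210 cells or 10^6 solid tumor cells (C38, PO3). Drug applied on a dried 6-mm filter-paper disk. Incubation 7-11 days. Inhibition zone measured by inverted microscope, in units (1 unit = 30 μm).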
A general note: Agar diffusion results depend on both activity and mobility in agar.

Experiment [2] deals with P388. Nature of the experiment: In vitro cytotoxicity was determined against P388 leukemia cells. The format is functional. The settings on record: Mus musculus, read-out: ID50 (the source's name). In outline:
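P388 cells in exponential growth, RPMI 1640 with 2 mM glutamine, 10 μM 2-mercaptoethanol and 10% FCS, 5% CO2, 37 °C. Cells at 10^5 cells/mL. Drugs in distilled water added on day 0. Cells counted by Coulter counter after 96 h. ID50 (μg/mL, 50% inhibition of proliferation) estimated by regression of concentration/response data.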

Experiment [3] in a line: Cytotoxicity in the multiple tumor disk diffusion soft agar assay at the dose of 15 ug/disk against solid tumor C38. The class given is functional, Mus musculus. In outline:
as §1

For experiment [4], the system named is P388. Nature of the experiment: In vivo T/C (survival time treated/survival time control x 100) was determined against P388 leukemia cells at 40 mg/Kg. The format is functional, Mus musculus. In outline:
(§2)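 B6D2 F1 mice, at least five per group, were inoculated ip on day 0 with 10^6 viable P388 cells (25 mL/kg). Compounds were dissolved in distilled water and given ip (25 mL/kg) daily on days 1–4. Mortality was checked daily, with necropsy of dead animals. T/C×100 was median survival, treated versus control. Survivors beyond 50 days counted as cured and were excluded from the median.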

Experiment [5] is described as follows: Cytotoxicity in the multiple tumor disk diffusion soft agar assay at the dose of 15 ug/disk against solid tumor PO3. The format is functional, Mus musculus. In outline:
as §1

Experiment [6] deals with L1210. The experiment in a line: Tested for cytotoxicity in the multiple tumor disk diffusion soft agar assay at the dose of 15 ug/disk against leukemia L1210; range is 475-600. The format is functional, Mus musculus. In outline:
as §1

Experiment [7] has as its system L1210. Nature of the experiment: Cytotoxicity in the multiple tumor disk diffusion soft agar assay at the dose of 15 ug/disk against leukemia L1210. The class given is functional, Mus musculus. In outline:
as §1

Experiment [8] in a line: Tested for cytotoxicity in the multiple tumor disk diffusion soft agar assay at the dose of 15 ug/disk against solid tumor C38; range is 450-525. The class given is functional, Mus musculus. The method in brief: as §1
The subject of experiment [9] is L1210. Nature of the experiment: Tested for cytotoxicity in the multiple tumor disk diffusion soft agar assay at the dose of 15 ug/disk against leukemia L1210; range is 450-525. The class given is functional, Mus musculus. The method in brief:
as §1

Experiment [10] deals with L1210. Nature of the experiment: Tested for cytotoxicity in the multiple tumor disk diffusion soft agar assay at the dose of 15 ug/disk against leukemia L1210; range is 550-680. The format is functional, Mus musculus. The method in brief:
as §1

The test system of experiment [11] is L1210. The experiment in a line: Tested for cytotoxicity in the multiple tumor disk diffusion soft agar assay at the dose of 15 ug/disk against leukemia L1210. The class given is functional, Mus musculus. In outline: as §1
Experiment [12] is described as follows: Tested for cytotoxicity in the multiple tumor disk diffusion soft agar assay at the dose of 15 ug/disk against solid tumor PO3; range is 300-450. The format is functional, Mus musculus. In outline: as §1
Experiment [13] concerns P388. Nature of the experiment: In vivo T/C (survival time treated/survival time control x 100) was determined against P388 leukemia cells at 20 mg/Kg. The class given is functional, Mus musculus. In outline: as §2
Experiment [14] concerns L1210. The experiment in a line: Tested for cytotoxicity in the multiple tumor disk diffusion soft agar assay at the dose of 15 ug/disk against leukemia L1210; range is 300-380. The format is functional, Mus musculus. The method in brief: as §1
Experiment [15] in a line: Tested for cytotoxicity in the multiple tumor disk diffusion soft agar assay at the dose of 15 ug/disk against solid tumor C38; U = 32 uM. The class given is functional, Mus musculus. The method in brief:
as §1

In experiment [16] the test system is L1210. Nature of the experiment: Tested for cytotoxicity in the multiple tumor disk diffusion soft agar assay at the dose of 15 ug/disk against leukemia L1210; U = 32 uM. The class given is functional, Mus musculus. The method in brief:
as §1

The nature of experiment [17]: Tested for cytotoxicity in the multiple tumor disk diffusion soft agar assay at the dose of 15 ug/disk against solid tumor PO3. The class given is functional, Mus musculus. In outline:
as §1

The test system of experiment [18] is L1210. Nature of the experiment: In vivo T/C (survival time treated/survival time control x 100) was determined against L1210 leukemia cells at 40 mg/Kg. The class given is functional, Mus musculus. In outline: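 B6D2 F1 mice, at least five per group, were inoculated ip on day 0 with 10^5 viable L1210 cells (25 mL/kg). Compounds were dissolved in distilled water and given ip (25 mL/kg) on days 1–4. Deaths were checked daily, with necropsy to separate tumor from toxic death. T/C×100 was median survival of treated over controls. Mice surviving over 50 days counted as cured and were excluded from the median.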

Take `CCN(CC)CCCNc1ncc(C)c2c1c1c3ccccc3ccc1n2C`: the figures for the Cytotoxicity (in the experiment with L1210 [1]; in [3]) were 450 U and 520 U, respectively. For the same compound, the IC50 in the experiment on P388 [2] was found to be 0.1 µg/mL (≈ 0.267 µM). For the same compound, in the experiment with P388 [4], the “T/C x100” value was determined as 124.
Take `Cc1cnc(NCCCN(C)C)c2c3c4ccccc4ccc3n(C)c12`: the Cytotoxicity in experiment [5] came to 550 U; in the experiment on L1210 [6] it was 475 U; with L1210 [7] it was 425 U; in experiment [8] it was 450 U. Moreover, the IC50 in the experiment with P388 [2] came out at 0.05 µg/mL (≈ 0.144 µM). The “T/C x100” value with P388 [4] was 164.
As for `COc1ccc2c(ccc3[nH]c4c(C)cnc(NCC(C)CN(C)C)c4c32)c1` (configuration not stated), the Cytotoxicity was 375 U in experiment [5], 450 U in the experiment on L1210 [9], 425 U in [3] and 425 U in the experiment with L1210 [7]. Besides, the IC50 in the experiment on P388 [2] amounted to 0.55 µg/mL (≈ 1.46 µM). Moreover, the “T/C x100” value in the experiment on P388 [4] amounted to 151.
For `COc1ccc2c(ccc3c2c2c(NCCCN(C)C)ncc(C)c2n3C)c1`, the Cytotoxicity in experiment [5] is 200 U; in experiment [3], 325 U; in the experiment with L1210 [7], 425 U; in the experiment with L1210 [10], 550 U. Moreover, the IC50 in the experiment with P388 [2] is 0.5 µg/mL (≈ 1.33 µM). Moreover, the “T/C x100” value with P388 [4] came out at 150.
Regarding `Cc1c[nH]c(NCCCN(C)C)c2c3ccc4c(O)cccc4c3nc1-2`, the Cytotoxicity in the experiment with L1210 [11] came out at 500 U; in [12] it was 300 U; in [3] it was 400 U; in the experiment with L1210 [7], 450 U. Besides, the IC50 with P388 [2] is 0.05 µg/mL (≈ 0.143 µM). In addition, the “T/C x100” value in the experiment with P388 [13] was found to be 169.
For `CCN(CC)CCCNc1ncc(C)c2c1c1ccc3ccccc3c1n2C`, the Cytotoxicity is listed as 300 U in the experiment with L1210 [14], 500 U in experiment [15], 450 U in the experiment with L1210 [16] and 200 U in experiment [17]. Further, the IC50 with P388 [2] came to 0.375 µg/mL (≈ 1 µM). Also, the “T/C x100” value in the experiment on P388 [13] came to 108.
In the case of `CCN(CC)CCCNc1[nH]cc(C)c2nc3ccc4cc(OC)ccc4c3c1-2`, the “T/C x100” value in the experiment with L1210 [18] came to 112; with P388 [4] it was 189. Also, the IC50 with P388 [2] was 1 µg/mL (≈ 2.56 µM).
